Assay results: ChEMBL document CHEMBL3627597, “Synthesis of Fluorine-Containing Phosphodiesterase 10A (PDE10A) Inhibitors and the In Vivo Evaluation of F-18 Labeled PDE10A PET Tracers in Rodent and Nonhuman Primate” (J Med Chem, 2015); call rule not given here

Key:
Liver [1] = experiment: Biodistribution in Sprague-Dawley rat liver at 1.48 to 2.22 MBq, iv measured at 5 mins by gamma counting analysis; type: ADME, organism-based; conditions: in vivo
In short: (§1)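 Male Sprague-Dawley rats (250 - 400 g), tail-vein injection of 1.48 - 2.22 MBq radiotracer under 2.5% isoflurane in oxygen; n=4 per time point, euthanized at 5, 30 and 60 min p.i. Brain regions obtained by gross dissection; peripheral tissues collected. Samples weighed, gamma-counted against a diluted-injectate standard; %ID/g calculated.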

Kidney [2] = experiment: Biodistribution in Sprague-Dawley rat kidney at 1.48 to 2.22 MBq, iv measured at 5 mins by gamma counting analysis; type: ADME, organism-based; conditions: in vivo; in short: as §1
Muscle tissue [3] = experiment: Biodistribution in Sprague-Dawley rat muscle at 1.48 to 2.22 MBq, iv measured at 5 mins by gamma counting analysis; type: ADME, organism-based; conditions: in vivo; in short: as §1
Brain = experiment: Biodistribution in Sprague-Dawley rat brain at 1.48 to 2.22 MBq, iv measured at 5 mins by gamma counting analysis; type: ADME, organism-based; conditions: in vivo; in short: as §1
Blood = experiment: Biodistribution in Sprague-Dawley rat blood at 1.48 to 2.22 MBq, iv measured at 30 mins by gamma counting analysis; type: ADME, organism-based; conditions: in vivo, 0.5 h; in short: as §1
Kidney [4] = experiment: Biodistribution in Sprague-Dawley rat kidney at 1.48 to 2.22 MBq, iv measured at 30 mins by gamma counting analysis; type: ADME, organism-based; conditions: in vivo, 0.5 h; in short: as §1
Bone [5] = experiment: Biodistribution in Sprague-Dawley rat bone at 1.48 to 2.22 MBq, iv measured at 30 mins by gamma counting analysis; type: ADME, organism-based, Bone element; conditions: in vivo, 0.5 h; in short: as §1
Liver [6] = experiment: Biodistribution in Sprague-Dawley rat liver at 1.48 to 2.22 MBq, iv measured at 60 mins by gamma counting analysis; type: ADME, organism-based; conditions: in vivo, 1 h; in short: as §1
Muscle tissue [7] = experiment: Biodistribution in Sprague-Dawley rat muscle at 1.48 to 2.22 MBq, iv measured at 60 mins by gamma counting analysis; type: ADME, organism-based; conditions: in vivo, 1 h; in short: as §1
Bone [8] = experiment: Biodistribution in Sprague-Dawley rat bone at 1.48 to 2.22 MBq, iv measured at 60 mins by gamma counting analysis; type: ADME, organism-based, Bone element; conditions: in vivo, 1 h; in short: as §1
Nucleic Acid [9] = experiment: Ratio of drug level in striatum to midbrain region in cynomolgus monkey at 185 to 259 MBq, iv measured at 40 mins by micro PET image analysis; type: ADME, organism-based, Macaca fascicularis, Brain; conditions: in vivo
In short: (§2)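 Adult male cynomolgus macaques (~4–6 kg), three independent PET studies per tracer on a microPET Focus 220. Animals fasted 12 h and anesthetized with ketamine (10 mg/kg) plus glycopyrrolate (0.13 mg/kg) i.m. A 10 min positioning transmission scan and a 45 min attenuation transmission scan were run, then a 3 h dynamic emission scan after venous tracer injection. Regional TACs came from ROIs, expressed as SUV (body weight, injected dose).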

Nucleic Acid [10] = experiment: Ratio of drug level in striatum to frontal in cynomolgus monkey at 185 to 259 MBq, iv measured at 40 mins by micro PET image analysis; type: ADME, organism-based, Macaca fascicularis; conditions: in vivo; in short: as §2
Nucleic Acid [11] = experiment: Ratio of drug level in striatum to occipital in cynomolgus monkey at 185 to 259 MBq, iv measured at 70 mins by micro PET image analysis; type: ADME, organism-based, Macaca fascicularis; conditions: in vivo; in short: as §2
[12] = Metabolic stability in cynomolgus monkey plasma assessed as compound remaining at 185 to 259 MBq, iv measured at 60 mins by HPLC analysis; type: ADME, organism-based, Macaca fascicularis; conditions: read-out: Stability
In short: (§3)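 Arterial blood (~1.5 mL) drawn at 2, 15, 30, 60 and 90 min p.i. into heparinized syringes, then centrifuged to plasma. Plasma deproteinated with 2 parts ice-cold methanol. Extract run on C-18 HPLC, MeCN/0.1 M ammonium formate pH 4.5, 0.9 mL/min, UV 254 nm. 1-min fractions over 16 min were well-counted and decay-corrected; parent percentage taken from recovered activity.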

[13] = Metabolic stability in cynomolgus monkey plasma assessed as compound remaining at 185 to 259 MBq, iv measured at 90 mins by HPLC analysis; type: ADME, organism-based, Macaca fascicularis; conditions: read-out: Stability; in short: as §3
Caudate = experiment: Drug uptake in cynomolgus monkey caudate at 185 to 259 MBq, iv measured over 180 mins by micro PET image analysis; type: ADME, organism-based, Macaca fascicularis, Caudate nucleus; conditions: in vivo, 3 h
In short: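 Adult male cynomolgus macaques (~4–6 kg), three studies per tracer, fasted 12 h. Induction with ketamine 10 mg/kg plus glycopyrrolate 0.13 mg/kg i.m. Transmission scans of 10 min for positioning and 45 min for attenuation correction, then a 3 h dynamic microPET emission scan after venous injection of 185 - 259 MBq. ROI time-activity curves expressed as SUV (body weight and injected dose).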

Cn1cc(-c2ccncc2)c(-c2ccc(OCc3nc4ccccc4cc3OCC[18F])cc2)n1
Drug uptake (Liver [1]): 4.24 % ID/g
Drug uptake (Kidney [2]): 1.789 % ID/g
Drug uptake (Muscle tissue [3]): 0.166 % ID/g
Drug uptake (Brain): 0.092 % ID/g
Drug uptake (Blood): 0.306 % ID/g
Drug uptake (Kidney [4]): 1.022 % ID/g
Drug uptake (Bone [5]): 0.144 % ID/g
Drug uptake (Liver [6]): 1.8 % ID/g
Drug uptake (Muscle tissue [7]): 0.134 % ID/g
Drug uptake (Bone [8]): 0.224 % ID/g
Ratio (Nucleic Acid [9]): > 3
Ratio (Nucleic Acid [10]): > 3
Ratio (Nucleic Acid [11]): > 5
remaining at 1 h [12]: 55%
remaining at 1.5 h [13]: 45%
Drug uptake (Caudate): Active
